Experimental data gathered from unrelated publications.
Compare with care: the assays were run in different laboratories.
Cell line: HL-60
Observed: cell growth or viability

For `Nc1ccccc1NC(=O)c1ccc(Cn2cnc3c(Nc4ccc(Br)cc4F)ncnc32)cc1`, the IC50 was 0.99 µM (MTT; 72 h).
For `FC(F)(F)c1cc(OCc2cc(-c3ccccc3)no2)c2ccccc2n1`, the IC50 was greater than 100 µM (MTS; 72 h).
For `CN1CCc2c(c3ccccc3n2Cc2ccc(C(=O)NO)cc2)C1`, the IC50 was 8.87 µM (CCK-8; 48 h).
`O=C(NO)c1ccc(Cn2cnc3c(Nc4ccc(Br)cc4F)ncnc32)cc1` gave an IC50 of 5.98 µM (MTT; 72 h).
With `O=C(CSc1nc2ccccc2s1)N/N=C/c1ccc(OCC(=O)Nc2cccc([N+](=O)[O-])c2)cc1` the IC50 was greater than 100 µM (MTS; 72 h).
With `FC(F)(F)c1ccc(-c2cc(CNc3cccc4cccnc34)on2)cc1` the IC50 was greater than 100 µM (MTS; 72 h).
`O=C(NO)c1ccc(Cn2cnc3c(Nc4ccc(F)c(Cl)c4)ncnc32)cc1` has an IC50 of 2.55 µM (MTT; 72 h).
`c1ccc(-c2cc(CNc3cccc4cccnc34)on2)cc1` gave an IC50 of 79.6 µM (MTS; 72 h).
With `O=C(CSc1nc2ccccc2s1)N/N=C/c1ccc(OCC(=O)Nc2ccc(Br)cc2)cc1` the IC50 was greater than 100 µM (MTS; 72 h).
The IC50 of `N#Cc1ccc(-c2cc(COc3cc(C(F)(F)F)nc4ccccc34)on2)cc1` is reported as 62.2 µM (MTS; 72 h).
`O=C(CSc1nc2ccccc2s1)N/N=C/c1ccc(OCC(=O)Nc2ccc([N+](=O)[O-])cc2)cc1` has an IC50 of 16.1 µM (MTS; 72 h).
`C=C1C[C@@]23CC[C@H]4[C@@](C)(CCC[C@@]4(C)C(=O)O)[C@@H]2CC[C@@H]1C3` gave an IC50 of 155 µM (XTT; 75 h).
